Results published in paper PMC7729281 (Biochemistry, 2020).
Values joined by “and” are separate entries in the source; they are usually repeats but may differ in a detail not shown here. Equal entries are not always repeated. Where two headings read alike, the source gives them in different places.

Legend:
human platelets = assay: Collagen-stimulated platelet aggregation; format: cell-based; conditions: 10 min incubation, collagen 0.25 μg/mL
Procedure, shortened: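 Washed human platelets were isolated by serial centrifugation and resuspended in Tyrode's buffer at 3 × 10^8/mL. They were preincubated with test compound (1–10 μM) for 10 min at 37 °C, then stimulated with 0.25 μg/mL collagen while stirring at 1100 rpm. Maximum aggregation was read as the light-transmittance change, mean ± SEM of 3–5 independent experiments. Comparison versus vehicle used one-way ANOVA with Dunnett's test.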

M2-polarized macrophages = M2-polarized macrophages challenged by inhibitor ref 44; cited from earlier work
h12-LOX [1] = molecular target: T1, h12-LOX (Homo sapiens, UniProt P18054); assay: Allosteric modulation of 14S-HpDHA epoxidation by h12-LOX; format: biochemical; conditions: 1 μM 14S-HpDHA
T1 sequence (P18054 1-663): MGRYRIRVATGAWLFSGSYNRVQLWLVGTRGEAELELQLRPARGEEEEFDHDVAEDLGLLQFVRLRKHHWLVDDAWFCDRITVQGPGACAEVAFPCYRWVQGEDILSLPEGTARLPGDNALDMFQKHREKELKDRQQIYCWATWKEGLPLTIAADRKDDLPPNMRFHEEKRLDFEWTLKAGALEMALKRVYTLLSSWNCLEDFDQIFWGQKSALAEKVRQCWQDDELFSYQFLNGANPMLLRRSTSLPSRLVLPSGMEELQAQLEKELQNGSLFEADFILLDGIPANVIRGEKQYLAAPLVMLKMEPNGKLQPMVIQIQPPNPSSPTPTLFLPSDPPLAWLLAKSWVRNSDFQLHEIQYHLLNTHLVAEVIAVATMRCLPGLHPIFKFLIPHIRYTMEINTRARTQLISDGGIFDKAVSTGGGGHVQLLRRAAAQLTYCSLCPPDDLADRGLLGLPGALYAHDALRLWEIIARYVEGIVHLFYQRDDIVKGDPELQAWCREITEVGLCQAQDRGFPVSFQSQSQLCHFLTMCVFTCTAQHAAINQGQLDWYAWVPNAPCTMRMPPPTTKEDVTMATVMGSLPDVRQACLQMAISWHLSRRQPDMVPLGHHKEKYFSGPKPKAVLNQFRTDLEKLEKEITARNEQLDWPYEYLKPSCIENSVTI
Procedure, shortened: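 Recombinant human h15-LOX-1 (0.125 μM, 25 mM HEPES pH 7.5, 20 min) or h12-LOX (0.3 μM, pH 8.0, 1 h) reacted at room temperature with 1 μM 14S-HpDHA while oxylipin modulator was titrated (1–100 μM), or with 14S-HpDHA varied alone (1–50 μM). Products were reduced and analysed by LC-MS. Dehydration (epoxide) versus oxygenation product percentages were calculated, N = 3.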

h15-LOX-1 [2] = molecular target: T2, h15-LOX-1 (Homo sapiens, UniProt P16050); conditions: h15-LOX-1 with AA, obtained previously ref 22; cited from earlier work
T2 sequence (P16050 1-662): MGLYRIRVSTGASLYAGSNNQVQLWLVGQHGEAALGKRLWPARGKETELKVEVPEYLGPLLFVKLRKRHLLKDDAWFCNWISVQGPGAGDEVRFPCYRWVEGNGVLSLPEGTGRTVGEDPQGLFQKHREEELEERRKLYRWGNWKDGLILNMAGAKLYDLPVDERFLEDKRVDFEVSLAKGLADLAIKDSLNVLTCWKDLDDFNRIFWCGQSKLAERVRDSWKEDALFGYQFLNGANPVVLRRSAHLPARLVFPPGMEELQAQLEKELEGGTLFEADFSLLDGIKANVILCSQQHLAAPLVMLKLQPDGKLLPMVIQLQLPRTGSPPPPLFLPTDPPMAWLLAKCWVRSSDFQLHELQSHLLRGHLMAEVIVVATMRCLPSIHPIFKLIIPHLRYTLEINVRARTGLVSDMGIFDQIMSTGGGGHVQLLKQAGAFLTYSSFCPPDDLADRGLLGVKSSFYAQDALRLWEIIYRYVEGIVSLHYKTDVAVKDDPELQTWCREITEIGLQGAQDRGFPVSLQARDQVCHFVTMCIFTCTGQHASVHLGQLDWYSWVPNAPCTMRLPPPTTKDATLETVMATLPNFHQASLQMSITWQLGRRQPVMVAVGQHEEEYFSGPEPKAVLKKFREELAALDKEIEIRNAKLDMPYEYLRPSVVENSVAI

h15-LOX-1 [3] = molecular target: T2, h15-LOX-1; assay: Product analysis of h15-LOX-1 reactions; format: biochemical
Procedure, shortened: (§1)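 h15-LOX-1 (0.125 μM, pH 7.5) or h12-LOX (0.300 μM, pH 8.0) was reacted in 25 mM HEPES at room temperature under ambient O2. Substrates were 10 μM DHA for 1 min (monitored at 234 nm) or 1 μM 14S-HpDHA for 20 min (h15-LOX-1) or 1 h (h12-LOX) (monitored at 270 nm). Reactions were quenched with acetic acid, spiked with d5-maresin-1, extracted into DCM and background-subtracted against a no-enzyme control. Split samples were run with or without trimethyl phosphite reduction. Products were identified by C18 LC-MS/MS (qTOF), N = 3.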

h12-LOX [4] = molecular target: T1, h12-LOX; assay: Product analysis of h12-LOX reactions; format: biochemical
Procedure, shortened: as §1

h15-LOX-1 [5] = molecular target: T2, h15-LOX-1; assay: Steady-state kinetics of h15-LOX-1; conditions: for fold difference of kcat/KM: h15-LOX-1, kcat/KM of enzyme with DHA set to 1 (Table 5)
h12-LOX [6] = molecular target: T1, h12-LOX; assay: Steady-state kinetics of h12-LOX
[7] = substrate: CC/C=C\C/C=C\C/C=C\C/C=C\C/C=C\C/C=C\CCC(=O)O; assay: purified protein, by the assay type
[8] = substrate: CCCCC/C=C\C/C=C\C/C=C\C/C=C\CCCC(=O)O; assay: purified protein, by the assay type; conditions: other: h12-LOX + substrate, 25 mM HEPES pH 8.0, RT
[9] = h15-LOX-1 + substrate, 25 mM HEPES pH 7.5, RT
[10] = h12-LOX + substrate, 25 mM HEPES pH 8.0, RT
[11] = other: h12-LOX + substrate, 25 mM HEPES pH 8.0, RT
[12] = other: h15-LOX-1 + substrate, 25 mM HEPES pH 7.5, RT

For CC/C=C\C/C=C\C[C@H](O)/C=C/C=C\C=C\[C@@H](O)C/C=C\CCC(=O)O [7S,14S-EZE-diHDHA, 7S,14S-dihydroxy-4Z,8E,10Z,12E,16Z,19Z-docosahexaenoic acid], the “concentration required to completely inhibit platelet aggregation” value (human platelets) was 5 to 10 µM.

For O=C(Nc1ccc(F)cc1Cl)c1n[nH]c(Cl)c1Cl [BLX-3887], the “decrease of 14S-HDHA production” value (M2-polarized macrophages) is given as 45% and the “decrease of maresin production” value (M2-polarized macrophages) is given as 70%.

For CCCCC/C=C\C[C@H](O)/C=C/C=C\C/C=C\CCCC(=O)O [12S-HETE, 12S-hydroxy-5Z,8Z,10E,14Z-eicosatetraenoic acid, reference compound], the “allosteric effect on epoxidation” value (h12-LOX [1]; titration of modulator) was “no allosteric effect”.

In the case of CC/C=C\C/C=C\C[C@H](O)/C=C/C=C\C/C=C\CCCCCC(=O)O [14S-HDPAω-3, 14S-hydroxy-7Z,10Z,12E,16Z,19Z-docosapentaenoic acid], the “epoxidation product at end of titration” value (h12-LOX [1]; titration with modulator, 72.0% at start) is reported as 5.0%.

In the case of CC/C=C\C/C=C\C[C@H](O)\C=C/C=C/C=C/[C@H](O)C/C=C\CCC(=O)O [MaR-1, 7R,14S-dihydroxy-4Z,8E,10E,12Z,16Z,19Z-docosahexaenoic acid, reference compound], the “concentration required to completely inhibit platelet aggregation” value (human platelets) is reported as 5 to 10 µM.

For CCCCC/C=C\C/C=C\C/C=C\C/C=C\CCCC(=O)O [AA, arachidonic acid], the Km (h15-LOX-1 [2]) is given as 2.7 ± 0.3 µM, the kcat (h15-LOX-1 [2]) is given as 5.3 ± 0.4 s⁻¹ and the “product profile: ω-9 oxylipin 12S-HETE / 12S-HpETE” value (h15-LOX-1 [3]; h15-LOX-1 + AA) is given as 10%.

In the case of CCCCC/C=C\C[C@H](O)/C=C/C=C\CCCCCCC(=O)O [12S-HETrE, 12S-hydroxy-8Z,10E,14Z-eicosatrienoic acid, reference compound], the “concentration required to completely inhibit platelet aggregation” value (human platelets) is reported as 5 to 10 µM.

In the case of CC/C=C\C/C=C\C/C=C\C/C=C\C/C=C\C/C=C\CCC(=O)O [DHA, docosahexaenoic acid], the “product profile: 11S-HpDHA (ω-12)” value (h12-LOX [4]; h12-LOX + 10 μM DHA, 1 min) is reported as 19% and 19 ± 3%, the “product profile: 14S-HpDHA (ω-9)” value (h12-LOX [4]; h12-LOX + 10 μM DHA, 1 min) is reported as 81% and 81 ± 3% and the “product profile: 17S-HpDHA (ω-6)” value (h12-LOX [4]; h12-LOX + 10 μM DHA, 1 min) is reported as less than 1.0%. The “14S-HpDHA product selectivity of h12-LOX greater than that of h15-LOX-1” value (h12-LOX [4]; substrate DHA) was 2 fold, the “fold difference of 14S-HpDHA biosynthetic flux” value (h15-LOX-1 [5]; h15-LOX-1 + DHA) was 1.0 and the 14S-HpDHA biosynthetic flux (h15-LOX-1 [5]; h15-LOX-1 + DHA, B.F. = kcat/KM * % product) was 0.14. For the same molecule, the “fold difference of kcat/KM” value (h15-LOX-1 [5]) was 1.0, the “product profile: 11S-HpDHA (ω-12)” value (h15-LOX-1 [3]; h15-LOX-1 + 10 μM DHA, 1 min) was 12% and 12 ± 1% and the “product profile: 14S-HpDHA (ω-9)” value (h15-LOX-1 [3]; h15-LOX-1 + 10 μM DHA, 1 min) was 40 ± 1%. The “product profile: 17S-HpDHA (ω-6)” value (h15-LOX-1 [3]; h15-LOX-1 + 10 μM DHA, 1 min) was 46% and 46 ± 1%, the 14S-HpDHA biosynthetic flux (h12-LOX [6]; h12-LOX + DHA, B.F. = kcat/KM * % product) was 11 and the “fold difference of kcat/KM” value (h12-LOX [6]; h12-LOX, kcat/KM of enzyme with DHA set to 1 (Table 5)) was 1.0. The “kcat/KM of h12-LOX greater than that of h15-LOX-1” value (h12-LOX [6]; substrate DHA) was 39 fold.

For CC/C=C\C/C=C\C[C@H](O)/C=C/C=C\C/C=C\C/C=C\CCC(=O)O [14S-HDHA, 14S-hydroxy-4Z,7Z,10Z,12E,16Z,19Z-docosahexaenoic acid], the Km (h15-LOX-1 [5]; [9]) was 18 ± 4 µM, the kcat (h15-LOX-1 [5]; [9]) was 0.57 ± 0.01 s⁻¹ and the “fold difference of kcat/KM” value (h15-LOX-1 [5]) was −13. It also gave a Km (h12-LOX [6]; [10]) of 210 ± 70 µM and a kcat (h12-LOX [6]; [10]) of 0.17 ± 0.03 s⁻¹.

B1: h12-LOX (Homo sapiens) (protein)
chain: T1 sequence (P18054 1-663)
Work on B1 yielded a Km [7, 11] of 0.90 ± 0.06 µM, a kcat [7, 11] of 13 ± 0.2 s⁻¹ and a kcat/Km [7, 11] of 1.4e+07 ± 800000 M⁻¹ s⁻¹. It also gave a Km [8] of 0.95 ± 0.1 µM, a kcat [8] of 18 ± 0.8 s⁻¹ and a kcat/Km [8] of 1.9e+07 ± 2e+06 M⁻¹ s⁻¹.

B2: h15-LOX-1 (Homo sapiens) (protein)
chain: T2 sequence (P16050 1-662)
For B2, the Km [7, 12] was 6.7 ± 3 µM, the kcat [7, 12] was 2.4 ± 0.6 s⁻¹ and the kcat/Km [7, 12] was 360000 ± 100000 M⁻¹ s⁻¹.
